Source: ChEMBL document CHEMBL4823313 (Bioorg Med Chem, 2021)

Tests used:
[1] = test system: SARS-CoV-2; assay: (§1) Antiviral activity against SARS-CoV-2 nCoV-2019BetaCoV/Wuhan/WIV04/ infected in African green monkey Vero E6 cells assessed as inhibition of viral replication at 5 uM when host cells were pretreated for 1 hr followed by viral infection then followed by removal of infected supernatant and subsequent culture addition with fresh compounds and measured after 24 hrs by qRT-PCR method relative to control; assay type: functional; settings: Severe acute respiratory syndrome coronavirus 2, nCoV-2019BetaCoV/Wuhan/WIV04/, Vero C1008, time 25 hrs
[2] = test system: SARS-CoV-2; assay: as §1, with “replication” for “replication at 5 uM”, “method” for “method relative to control”; assay type: functional, organism-based; settings: Severe acute respiratory syndrome coronavirus 2, nCoV-2019BetaCoV/Wuhan/WIV04/, Vero C1008
[3] = test system: Vero C1008; assay: Cytotoxicity against African green monkey Vero E6 cells by CCK8 assay; assay type: cell-based; settings: chlorocebus sabaeus
In short: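 Vero E6 cell viability was read by CCK-8 colorimetric assay.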

[4] = test system: SARS-CoV-2; assay: as §1, with “10” for “5”; assay type: functional; settings: Severe acute respiratory syndrome coronavirus 2, nCoV-2019BetaCoV/Wuhan/WIV04/, Vero C1008, time 25 hrs
[5] = Stability of compound in stimulated intestinal fluid assessed as parent compound remaining measured after 4 hrs by HPLC analysis; assay type: ADME; settings: simulated intestinal fluid, read-out: Stabilty
In short: (§2)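 Compound solution was diluted into artificial gastric or intestinal juice and incubated at 37 °C. Samples were taken at 0, 1, 2, 3, 4, 6 and 24 h and quenched with ice-cold acetonitrile. After centrifugation, supernatants were analysed by HPLC.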

[6] = Stability of compound in stimulated gastric fluid incubated for 24 hrs by HPLC analysis; assay type: ADME; settings: simulated gi fluid; in short: as §2
[7] = AUClast in CD-1 mouse at 25 mg/kg, iv by LC-MS/MS analysis; assay type: ADME, organism-based; design: route intravenous, time 0 - last, dose 25 mg/kg; settings: in vivo
In short: (§3)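 Mice were fasted 12 h. Dosing was 50 mg/Kg orally or 25 mg/Kg intravenously, in DMSO-ethanol-PEG300-saline (5/5/40/50, v/v/v/v). Blood was drawn from the femoral vein into heparinized tubes at several post-dose times, and analytes were measured by LC-MS/MS.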

[8] = Half life in CD-1 mouse at 50 mg/kg, po by LC-MS/MS analysis; assay type: ADME, organism-based; settings: in vivo; in short: as §3
[9] = Half life in CD-1 mouse at 25 mg/kg, iv by LC-MS/MS analysis; assay type: ADME, organism-based; settings: in vivo; for half-life: CD-1, mouse; in short: as §3
[10] = AUClast in CD-1 mouse at 50 mg/kg, po by LC-MS/MS analysis; assay type: ADME, organism-based; design: route oral, time 0 - last, dose 50 mg/kg; settings: in vivo; in short: as §3
[11] = Observed MRT infinity in CD-1 mouse at 50 mg/kg, po by LC-MS/MS analysis; assay type: ADME, organism-based; settings: in vivo; in short: as §3
[12] = Cmax in CD-1 mouse at 50 mg/kg, po by LC-MS/MS analysis; assay type: ADME, organism-based; design: route oral, dose 50 mg/kg; settings: in vivo; in short: as §3
[13] = Observed MRT infinity in CD-1 mouse at 25 mg/kg, iv by LC-MS/MS analysis; assay type: ADME, organism-based; settings: in vivo; for MRT inf: CD-1, mouse; in short: as §3
[14] = Observed volume of distribution at steady state in CD-1 mouse at 25 mg/kg, iv by LC-MS/MS analysis; assay type: ADME, organism-based; settings: in vivo; for Vd: CD-1, mouse, read-out: Vdss; in short: as §3
[15] = Tmax in CD-1 mouse at 50 mg/kg, po by LC-MS/MS analysis; assay type: ADME, organism-based; settings: in vivo; in short: as §3
[16] = Oral bioavailability in CD-1 mouse at 50 mg/kg by LC-MS/MS analysis; assay type: ADME, organism-based; settings: in vivo; in short: as §3
[17] = Acute toxicity in ICR mouse assessed as effect on organ weight at 100 to 1000 mg/kg, po via gavage and measured after 7 days; assay type: organism-based; settings: in vivo, 168 h, dose 100-1000 mg/kg, time 7 day
[18] = Acute toxicity in po dosed ICR mouse assessed as maximum tolerated dose measured after 7 days; assay type: organism-based; settings: in vivo, time 7 day
In short: (§4)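 Male ICR mice (28–36 g), 3 per group, were fasted 16 h. Each got one oral gavage dose of 50, 100, 200, 500 or 1000 mg/kg in 5% DMSO, 5% Solution Hs15 and 90% saline. Clinical signs, body weight and food consumption were followed for 7 days, and animals were sacrificed on day 8.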

[19] = Acute toxicity in ICR mouse assessed as effect on body weight at 100 to 1000 mg/kg, po via gavage and measured after 7 days; assay type: organism-based; settings: in vivo, 168 h, dose 100-1000 mg/kg, time 7 day; in short: as §4

Structure (SMILES): Nc1ncnn2c([C@@H]3O[C@H](CO)[C@@H](O)[C@H]3F)ccc12
- inhibition at 5 µM [1]: < 10%

Structure (SMILES): CCC(CC)COC(=O)[C@H](C)N[P@](=O)(OC[C@H]1O[C@@](C#N)(c2ccc3c(N)ncnn23)[C@H](O)[C@@H]1O)Oc1ccccc1
- EC50 [2]: 2000 nM
- inhibition at 5 µM [1]: 65%

Structure (SMILES): Nc1ncnn2c([C@@H]3O[C@H](CO)[C@@H](O)[C@H]3O)ccc12
- Activity [3]: Toxic

Structure (SMILES): N#C[C@@]1(c2cc(F)c3c(N)ncnn23)O[C@H](CO)[C@@H](O)[C@H]1O
- inhibition at 10 µM [4]: 97%
- EC50 [2]: 3300 nM
- inhibition at 5 µM [1]: 80%

Structure (SMILES): CC(=O)[C@@]1(c2ccc3c(N)ncnn23)O[C@H](CO)[C@@H](O)[C@H]1O
- inhibition at 5 µM [1]: < 10%

Structure (SMILES): CCCCCOC(=O)Nc1ncnn2c([C@]3(C#N)O[C@H](CO)[C@@H](O)[C@H]3O)ccc12
- inhibition at 10 µM [4]: 65%

Structure (SMILES): CC(C)C(=O)O[C@H]1[C@@H](OC(=O)C(C)C)[C@](C#N)(c2ccc3c(N)ncnn23)O[C@@H]1CO
- inhibition at 5 µM [1]: 99%

Structure (SMILES): Nc1ncnn2c([C@]3(CO)O[C@H](CO)[C@@H](O)[C@H]3O)ccc12
- inhibition at 5 µM [1]: < 10%

Structure (SMILES): N#C[C@@]1(c2cc(I)c3c(N)ncnn23)O[C@H](CO)[C@@H](O)[C@H]1O
- inhibition at 5 µM [1]: < 10%

Structure (SMILES): CC(C)[C@H](N)C(=O)OC[C@H]1O[C@@](C#N)(c2ccc3c(N)ncnn23)[C@H](O)[C@@H]1O
- remaining at 4 h [5]: 9%
- Stabilty [6]: Stable

Structure (SMILES): OC[C@H]1O[C@@H](c2ccc3c(NO)ncnn23)[C@H](O)[C@@H]1O
- inhibition at 5 µM [1]: < 10%

Structure (SMILES): CC(C)C(=O)OC[C@H]1O[C@@](C#N)(c2ccc3c(N)ncnn23)[C@H](O)[C@@H]1OC(=O)C(C)C
- inhibition at 5 µM [1]: 99%

Structure (SMILES): N#Cc1cc([C@]2(C#N)O[C@H](CO)[C@@H](O)[C@H]2O)n2ncnc(N)c12
- inhibition at 5 µM [1]: < 10%

Structure (SMILES): CO[C@@H]1[C@H](O)[C@@H](CO)O[C@@]1(C#N)c1ccc2c(N)ncnn12
- inhibition at 5 µM [1]: < 10%

Structure (SMILES): Br.CC(C)C(=O)OC[C@H]1O[C@@](C#N)(c2ccc3c(N)ncnn23)[C@H](OC(=O)C(C)C)[C@@H]1OC(=O)C(C)C
- AUC(0-t) [7]: 3600 ng·h/mL
- half-life [8]: 2.71 h
- half-life [9]: 2.48 h
- AUC(0-t) [10]: 7110 ng·h/mL

Structure (SMILES): C=C(C)[C@@]1(c2ccc3c(N)ncnn23)O[C@H](CO)[C@@H](O)[C@H]1O
- inhibition at 5 µM [1]: < 10%

Structure (SMILES): NC(=O)[C@@]1(c2ccc3c(N)ncnn23)O[C@H](CO)[C@@H](O)[C@H]1O
- inhibition at 5 µM [1]: < 10%

Structure (SMILES): CC(C)[C@H](N)C(=O)O[C@H]1[C@@H](O)[C@](C#N)(c2ccc3c(N)ncnn23)O[C@@H]1CO.Cl.Cl
- MRT inf [11]: 2.76 h
- AUC(0-t) [7]: 5420 ng·h/mL
- half-life [8]: 1.72 h
- Cmax [12]: 1510 ng/mL
- MRT ([13]; mouse, 25 mg/kg): 0.78 h
- t1/2 ([9]; mouse, 25 mg/kg): 0.61 h
- Vdss ([14]; mouse, 25 mg/kg): 3.86 L/kg
- Tmax [15]: 0.83 h
- EC50 [2]: 110 nM
- AUC(0-t) [10]: 2980 ng·h/mL
- remaining at 4 h [5]: 34%
- F [16]: 27.5%
- inhibition at 5 µM [1]: 99%
- Stabilty [6]: Stable

Structure (SMILES): CC(C)C(=O)O[C@H]1[C@@H](O)[C@](C#N)(c2ccc3c(N)ncnn23)O[C@@H]1CO
- MRT inf [11]: 1.82 h
- AUC(0-t) [7]: 10200 ng·h/mL
- half-life [8]: 1.11 h
- Cmax [12]: 7880 ng/mL
- MRT inf [13]: 1.07 h
- half-life [9]: 0.83 h
- Vd [14]: 2.59 L/kg
- Tmax [15]: 0.33 h
- EC50 [2]: 250 nM
- AUC(0-t) [10]: 14600 ng·h/mL
- remaining at 4 h [5]: 100%
- F [16]: 71.6%
- inhibition at 5 µM [1]: 99%
- Stabilty [6]: Stable

Structure (SMILES): N#C[C@@]1(c2ccc3c(O)ncnn23)O[C@H](CO)[C@@H](O)[C@H]1O
- inhibition at 5 µM [1]: < 10%

Structure (SMILES): Nc1ncnn2c([C@@H]3O[C@H](CO)[C@@H](O)C3(F)F)ccc12
- inhibition at 5 µM [1]: < 10%

Structure (SMILES): CCC(CC)COC(=O)[C@H](C)N[P@](=O)(OC[C@H]1O[C@@](C#N)(c2cc(F)c3c(N)ncnn23)[C@H](O)[C@@H]1O)Oc1ccccc1
- inhibition at 10 µM [4]: 82%

Structure (SMILES): N#C[C@@]1(c2cc(Cl)c3c(N)ncnn23)O[C@H](CO)[C@@H](O)[C@H]1O
- inhibition at 5 µM [1]: < 10%

Structure (SMILES): N#C/C=C/[C@@]1(c2ccc3c(N)ncnn23)O[C@H](CO)[C@@H](O)[C@H]1O
- inhibition at 5 µM [1]: < 10%

Structure (SMILES): N#C[C@@]1(c2ccc3c(N)ncnn23)O[C@H](CO)[C@@H](O)[C@H]1O [GS-441524]
- EC50 [2]: 480 nM
- inhibition at 5 µM [1]: 99%

Structure (SMILES): CC(C)C(=O)OC[C@H]1O[C@@](C#N)(c2ccc3c(N)ncnn23)[C@H](O)[C@@H]1O [OBELDESIVIR]
- Activity [17]: Non-Toxic
- MRT inf [11]: 2.16 h
- AUC(0-t) [7]: 7980 ng·h/mL
- half-life [8]: 2.46 h
- Cmax [12]: 6680 ng/mL
- MRT inf [13]: 1.33 h
- half-life [9]: 4.77 h
- Vd [14]: 4.17 L/kg
- Tmax [15]: 0.42 h
- EC50 [2]: 230 nM
- MTD at 168 h [18]: 1000 mg/kg
- AUC(0-t) [10]: 13800 ng·h/mL
- Activity [19]: Non-Toxic
- remaining at 4 h [5]: 2%
- F [16]: 86.6%
- inhibition at 5 µM [1]: 99%
- Stabilty [6]: Stable
